Experimental data reported in ChEMBL document CHEMBL1143468, “Novel 3,4-diarylpyrazolines as potent cannabinoid CB1 receptor antagonists with lower lipophilicity” (Bioorg Med Chem Lett, 2005).

What was measured:
[1] = Partition coefficient (logP) (HPLC); format: physicochemical; details: octanol/water
Summary of the method: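 logP was measured with a validated reverse-phase HPLC method.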

[2] = system: Mus musculus; experiment: Antagonism of WIN-55212-2 induced hypothermia in mice expressed as least effective dose upon peroral administration; format: functional
[3] = molecular target: P-glycoprotein (ABCB1) (Homo sapiens, UniProt P08183); experiment: P-glycoprotein-based membrane transport factor, expressed as the ratio of the bottom to top transport and top to bottom transport; details: not told
[4] = system: Rattus norvegicus; experiment: Antagonism of CP-55940 induced hypotension in rat expressed as effective dose upon peroral administration; details: po
[5] = molecular target: Cannabinoid receptor 2 (Homo sapiens, UniProt P34972); experiment: Displacement of specific CP-55940 binding in CHO cells stably transfected with human cannabinoid receptor 2; format: cell-based
[6] = molecular target: Cannabinoid receptor 1 (Homo sapiens, UniProt P21554); experiment: biochemical; format: cell-based, CHO
Cannabinoid receptor 1, sequence (P21554 whole entry): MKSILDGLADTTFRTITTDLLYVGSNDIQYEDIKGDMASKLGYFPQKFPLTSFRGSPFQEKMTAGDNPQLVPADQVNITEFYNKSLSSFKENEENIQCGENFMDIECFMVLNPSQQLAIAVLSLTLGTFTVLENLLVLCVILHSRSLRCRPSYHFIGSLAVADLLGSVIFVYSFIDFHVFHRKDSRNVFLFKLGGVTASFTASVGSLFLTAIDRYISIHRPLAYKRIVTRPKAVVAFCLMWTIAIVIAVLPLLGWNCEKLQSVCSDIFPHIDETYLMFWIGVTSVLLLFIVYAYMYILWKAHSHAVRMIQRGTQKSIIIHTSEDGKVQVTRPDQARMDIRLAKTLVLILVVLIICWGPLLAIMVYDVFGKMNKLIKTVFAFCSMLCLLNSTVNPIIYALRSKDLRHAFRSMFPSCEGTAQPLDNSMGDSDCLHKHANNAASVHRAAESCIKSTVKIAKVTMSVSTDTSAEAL

Cannabinoid receptor 2, sequence (P34972 whole entry): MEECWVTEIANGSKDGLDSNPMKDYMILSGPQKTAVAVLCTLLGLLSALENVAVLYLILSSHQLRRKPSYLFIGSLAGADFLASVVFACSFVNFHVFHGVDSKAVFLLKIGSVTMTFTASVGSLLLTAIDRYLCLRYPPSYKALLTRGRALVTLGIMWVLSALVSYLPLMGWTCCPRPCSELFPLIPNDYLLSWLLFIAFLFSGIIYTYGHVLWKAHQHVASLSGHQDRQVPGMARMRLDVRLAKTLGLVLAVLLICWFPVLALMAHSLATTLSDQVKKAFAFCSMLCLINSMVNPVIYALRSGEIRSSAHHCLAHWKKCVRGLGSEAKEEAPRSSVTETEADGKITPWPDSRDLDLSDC
P-glycoprotein (ABCB1), sequence (P08183 whole entry): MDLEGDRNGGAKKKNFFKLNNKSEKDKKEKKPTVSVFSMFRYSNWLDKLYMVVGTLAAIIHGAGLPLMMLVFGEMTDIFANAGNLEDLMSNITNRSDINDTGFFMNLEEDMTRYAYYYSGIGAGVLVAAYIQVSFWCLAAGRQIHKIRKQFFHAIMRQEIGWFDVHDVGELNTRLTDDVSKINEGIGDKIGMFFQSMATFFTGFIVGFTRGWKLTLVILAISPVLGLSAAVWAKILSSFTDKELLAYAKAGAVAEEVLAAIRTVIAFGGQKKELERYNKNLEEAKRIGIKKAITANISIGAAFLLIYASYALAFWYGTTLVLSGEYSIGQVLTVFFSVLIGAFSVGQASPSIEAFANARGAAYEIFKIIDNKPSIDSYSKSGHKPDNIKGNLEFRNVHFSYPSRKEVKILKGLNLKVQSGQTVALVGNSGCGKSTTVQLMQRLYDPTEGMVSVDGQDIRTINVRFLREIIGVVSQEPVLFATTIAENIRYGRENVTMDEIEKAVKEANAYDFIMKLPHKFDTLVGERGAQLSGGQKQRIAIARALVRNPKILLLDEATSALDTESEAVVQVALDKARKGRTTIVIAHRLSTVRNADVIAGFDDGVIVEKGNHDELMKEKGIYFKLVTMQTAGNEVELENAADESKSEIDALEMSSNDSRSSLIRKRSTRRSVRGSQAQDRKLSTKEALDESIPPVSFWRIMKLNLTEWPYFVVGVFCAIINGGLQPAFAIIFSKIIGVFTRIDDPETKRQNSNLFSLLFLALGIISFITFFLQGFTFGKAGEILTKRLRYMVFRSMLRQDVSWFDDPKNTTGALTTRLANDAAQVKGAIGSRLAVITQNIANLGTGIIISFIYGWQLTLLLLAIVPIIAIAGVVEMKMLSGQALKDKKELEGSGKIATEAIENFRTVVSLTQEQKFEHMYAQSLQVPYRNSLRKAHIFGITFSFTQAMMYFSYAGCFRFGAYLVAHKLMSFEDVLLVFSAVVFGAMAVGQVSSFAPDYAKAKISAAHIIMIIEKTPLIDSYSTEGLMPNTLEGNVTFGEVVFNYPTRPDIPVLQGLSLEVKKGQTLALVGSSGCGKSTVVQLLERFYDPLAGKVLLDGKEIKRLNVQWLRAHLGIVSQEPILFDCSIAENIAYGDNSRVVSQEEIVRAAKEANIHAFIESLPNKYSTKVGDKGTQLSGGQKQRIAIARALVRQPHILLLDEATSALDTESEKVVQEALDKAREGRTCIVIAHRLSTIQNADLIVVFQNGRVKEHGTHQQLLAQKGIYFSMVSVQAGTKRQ

Row | Ki [6] [µM] | Structure (SMILES) | logP [1] | LED [2] [mg/kg] | efflux ratio [3] | ED50 [4] [mg/kg] | Ki [5] [µM]
1 |  | CN/C(=N\S(=O)(=O)N1CCCCC1)N1C[C@H](c2ccccc2)C(c2ccc(Cl)cc2)=N1 | 4.8 | 10 | 1.4 | 8 | 
2 |  | C/N=C(\NS(=O)(=O)N1CCOCC1)N1CC(c2ccccc2)C(c2ccc(Cl)cc2)=N1 (stereo not drawn) | 3.8 | 3 |  | 27 | 5.37
3 | 0.06 | CCN(CC)S(=O)(=O)N=C(NC(C)C)N1CC(c2ccccc2)C(c2ccc(Cl)cc2)=N1 (stereo not drawn) |  |  |  |  | 2.75
4 |  | CNC(=NS(=O)(=O)N1CCCCC1)N1CC(c2ccccc2)C(c2ccc(Cl)cc2)=N1 (stereo not drawn) |  |  |  |  | 1.32
5 | 0.231 | CN=C(NS(=O)(=O)N1CCCC1)N1CC(c2ccccc2)C(c2ccc(Cl)cc2)=N1 (stereo not drawn) |  |  |  |  | 1.6
6 | 0.155 | CN/C(=N\S(=O)(=O)N1CCCCCC1)N1CC(c2ccccc2)C(c2ccc(Cl)cc2)=N1 (stereo not drawn) |  |  |  |  | 1.03
7 | 0.117 | CCN(C)S(=O)(=O)NC(=NC)N1CC(c2ccccc2)C(c2ccc(Cl)cc2)=N1 (stereo not drawn) |  |  |  |  | 1.87
8 |  | C/N=C(\NS(=O)(=O)N(C)C)N1CC(c2ccccc2)C(c2ccc(Cl)cc2)=N1 (stereo not drawn) |  |  |  |  | 3.83
9 | 0.024 | C/N=C(\NS(=O)(=O)N1CCSCC1)N1CC(c2ccccc2)C(c2ccc(Cl)cc2)=N1 (stereo not drawn) |  |  |  |  | 3.53
10 | 0.832 | CN=C(NS(=O)(=O)N1CCS(=O)(=O)CC1)N1CC(c2ccccc2)C(c2ccc(Cl)cc2)=N1 (stereo not drawn) |  |  |  |  | 
11 |  | CN/C(=N\S(=O)(=O)c1ccc(Cl)cc1)N1C[C@H](c2ccccc2)C(c2ccc(Cl)cc2)=N1 [IBIPINABANT] | 5.1 | 3 |  | 5.5 | 
12 |  | Cc1c(C(=O)NN2CCCCC2)nn(-c2ccc(Cl)cc2Cl)c1-c1ccc(Cl)cc1 [RIMONABANT] |  | 3 |  | 3.2 | 

Row | Structure (SMILES) | Ki [6] [µM] | logP [1] | LED [2] [mg/kg] | efflux ratio [3] | ED50 [4] [mg/kg] | Ki [5] [µM]
13 | CCN(CC)S(=O)(=O)N/C(=N\C)N1CC(c2ccccc2)C(c2ccc(Cl)cc2)=N1 (stereo not drawn) | 0.03 | 4.8 | 3 | 1.5 | 20 | 3.27
14 | CCN(CC)S(=O)(=O)NC(=NC)N1CC(c2cccnc2)C(c2ccc(Cl)cc2)=N1 (stereo not drawn) | 0.141 | 3.2 |  | 3.4 | > 30 | 9.08
15 | CNC(=NS(=O)(=O)N1CCCCCCC1)N1CC(c2ccccc2)C(c2ccc(Cl)cc2)=N1 (stereo not drawn) | 0.125 |  |  |  |  | 2.58
16 | C/N=C(\NS(=O)(=O)N(C)C(C)C)N1CC(c2ccccc2)C(c2ccc(Cl)cc2)=N1 (stereo not drawn) | 0.032 |  |  |  |  | 1.13
17 | CC/N=C(\NS(=O)(=O)N(CC)CC)N1CC(c2ccccc2)C(c2ccc(Cl)cc2)=N1 (stereo not drawn) | 0.209 |  |  |  |  | 2.86
